From ChEMBL document CHEMBL1275561, “In vitro activities of doripenem, a new broad-spectrum carbapenem, against recently collected clinical anaerobic isolates, with emphasis on the Bacteroides fragilis group” (2008)
In brackets after ≈: the same amount, converted by molar mass.

Legend:
Format in all cases: functional
[1] = system: Parabacteroides distasonis; assay: Antimicrobial activity against Bacteroides distasonis by agar dilution method
Procedure, shortened: (§1)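 CLSI agar dilution on enriched brucella agar (5% lysed defibrinated sheep blood, 1 μg/ml vitamin K1), with drug plates made on the test day. Log-phase cells were adjusted to 0.5 McFarland, and about 10^5 CFU/spot was delivered by Steers replicator. Plates were incubated anaerobically at 37°C for 48 h. MIC was the lowest concentration giving a marked growth change versus the control plate. Controls were B. fragilis ATCC 25285 and B. thetaiotaomicron ATCC 29741.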

Bacteroides caccae [2] = assay: Antimicrobial activity against Bacteroides caccae assessed as resistant isolates by agar dilution method
Procedure, shortened: (§2)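 CLSI agar dilution on enriched brucella agar (5% lysed defibrinated sheep blood, 1 μg/ml vitamin K1), plates made on test day. Log-phase inocula adjusted to 0.5 McFarland; about 10^5 CFU/spot by Steers replicator. Incubated anaerobically at 37°C for 48 h. MIC was the lowest concentration giving a marked change in growth versus the drug-free control plate. Resistance rates used CLSI anaerobe breakpoints. Controls were B. fragilis ATCC 25285 and B. thetaiotaomicron ATCC 29741.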

Bacteroides caccae [3] = assay: Antimicrobial activity against Bacteroides caccae by agar dilution method; procedure, shortened: as §1
[4] = system: Parabacteroides distasonis; assay: Antimicrobial activity against Bacteroides distasonis assessed as resistant isolates by agar dilution method; procedure, shortened: as §2
Bacteroides fragilis [5] = assay: Antimicrobial activity against Bacteroides fragilis by agar dilution method; procedure, shortened: as §1
Bacteroides fragilis [6] = assay: Antimicrobial activity against Bacteroides fragilis assessed as resistant isolates by agar dilution method; procedure, shortened: as §2
Bacteroides ovatus [7] = assay: Antimicrobial activity against Bacteroides ovatus by agar dilution method; procedure, shortened: as §1
Bacteroides ovatus [8] = assay: Antimicrobial activity against Bacteroides ovatus assessed as resistant isolates by agar dilution method; procedure, shortened: as §2
[9] = system: Bacteroides thetaiotaomicron; assay: Antimicrobial activity against Bacteroides thetaiotaomicron by agar dilution method; procedure, shortened: as §1
[10] = system: Bacteroides thetaiotaomicron; assay: Antimicrobial activity against Bacteroides thetaiotaomicron assessed as resistant isolates by agar dilution method; procedure, shortened: as §2
Bacteroides uniformis [11] = assay: Antimicrobial activity against Bacteroides uniformis by agar dilution method; procedure, shortened: as §1
Bacteroides uniformis [12] = assay: Antimicrobial activity against Bacteroides uniformis assessed as resistant isolates by agar dilution method; procedure, shortened: as §2
Phocaeicola vulgatus [13] = assay: Antimicrobial activity against Bacteroides vulgatus by agar dilution method; procedure, shortened: as §1
Phocaeicola vulgatus [14] = assay: Antimicrobial activity against Bacteroides vulgatus assessed as resistant isolates by agar dilution method; procedure, shortened: as §2
Bacteroides eggerthii [15] = assay: Antimicrobial activity against Bacteroides eggerthii by agar dilution method; procedure, shortened: as §1
Bacteroides eggerthii [16] = assay: Antimicrobial activity against Bacteroides eggerthii assessed as resistant isolates by agar dilution method; procedure, shortened: as §2
Parabacteroides merdae [17] = assay: Antimicrobial activity against Bacteroides merdae by agar dilution method; procedure, shortened: as §1
Parabacteroides merdae [18] = assay: Antimicrobial activity against Bacteroides merdae assessed as resistant isolates by agar dilution method; procedure, shortened: as §2
Bacteroides nordii [19] = assay: Antimicrobial activity against Bacteroides nordii by agar dilution method; procedure, shortened: as §1
Bacteroides nordii [20] = assay: Antimicrobial activity against Bacteroides nordii assessed as resistant isolates by agar dilution method; procedure, shortened: as §2
Clostridioides difficile = assay: Antimicrobial activity against Clostridium difficile by agar dilution method
Clostridium perfringens = assay: Antimicrobial activity against Clostridium perfringens by agar dilution method
[Clostridium] innocuum [21] = Antimicrobial activity against Clostridium innocuum by agar dilution method
[Clostridium] innocuum [22] = Antimicrobial activity against Clostridium innocuum assessed as resistant isolates by agar dilution method; settings: pooled result: one value given for 4 cell lines, strains, targets or settings
[23] = system: Clostridium paraputrificum; assay: Antimicrobial activity against Clostridium paraputrificum by agar dilution method
Clostridium subterminale = assay: Antimicrobial activity against Clostridium subterminale by agar dilution method
Clostridium tertium = assay: Antimicrobial activity against Clostridium tertium by agar dilution method
Finegoldia magna [24] = assay: Antimicrobial activity against Finegoldia magna by agar dilution method
Procedure, shortened: (§3)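 Gram-positive anaerobes were tested by CLSI agar dilution on brucella agar enriched with 5% lysed defibrinated sheep blood and 1 μg/ml vitamin K1. Inoculum was log-phase growth at 0.5 McFarland, about 10^5 CFU/spot by replicator. Incubation was anaerobic, 37°C, 48 h. MIC was the lowest concentration with a marked growth change versus the drug-free plate. Eubacterium lentum ATCC 43055 was the control, and tests were repeated if it fell outside the CLSI range.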

Finegoldia magna [25] = assay: Antimicrobial activity against Finegoldia magna assessed as resistant isolates by agar dilution method
Procedure, shortened: (§4)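 Agar dilution following CLSI on brucella agar with 5% lysed defibrinated sheep blood and 1 μg/ml vitamin K1, plates made on test day. Log-phase cells at 0.5 McFarland, about 10^5 CFU/spot by Steers replicator, 48 h anaerobic at 37°C. MIC read as the lowest concentration causing a marked growth change versus control. Resistance counted by CLSI anaerobe breakpoints. Eubacterium lentum ATCC 43055 served as control.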

[26] = system: Peptoniphilus asaccharolyticus; assay: Antimicrobial activity against Peptoniphilus asaccharolyticus by agar dilution method; procedure, shortened: as §3
[27] = system: Peptoniphilus asaccharolyticus; assay: Antimicrobial activity against Peptoniphilus asaccharolyticus assessed as resistant isolates by agar dilution method; settings: pooled result: one value given for 4 cell lines, strains, targets or settings; procedure, shortened: as §4
Parvimonas micra = assay: Antimicrobial activity against Micromonas micros by agar dilution method; procedure, shortened: as §3
Anaerococcus prevotii = assay: Antimicrobial activity against Anaerococcus prevotii by agar dilution method; procedure, shortened: as §3
Peptostreptococcus sp. = assay: Antimicrobial activity against Peptostreptococcus sp. by agar dilution method
Procedure, shortened: (§5)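 Log-phase isolates were adjusted to 0.5 McFarland, and about 10^5 CFU/spot was delivered by Steers replicator. Plates were incubated anaerobically at 37°C for 48 h. MIC was the lowest concentration giving a marked growth change versus the control plate. Eubacterium lentum ATCC 43055 was the QC strain, with repeats when out of range.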

Cutibacterium acnes [28] = assay: Antimicrobial activity against Propionibacterium acnes by agar dilution method; procedure, shortened: as §5
Cutibacterium acnes [29] = assay: Antimicrobial activity against Propionibacterium acnes assessed as resistant isolates by agar dilution method; procedure, shortened: as §4
Propionibacterium [30] = assay: Antimicrobial activity against Propionibacterium sp. by agar dilution method; procedure, shortened: as §5
Propionibacterium [31] = assay: Antimicrobial activity against Propionibacterium sp. assessed as resistant isolates by agar dilution method; procedure, shortened: as §4

CO[C@@]1(NC(=O)Cc2cccs2)C(=O)N2C(C(=O)O)=C(COC(N)=O)CS[C@@H]21 [CEFOXITIN]
MIC50 [1]: 16 mg/L (≈ 37.4 µM)
MIC90 [1]: 32 mg/L (≈ 74.9 µM)
Activity (Bacteroides caccae [2]): 6.3%
MIC50 (Bacteroides caccae [3]): 16 mg/L (≈ 37.4 µM)
MIC90 (Bacteroides caccae [3]): 32 mg/L (≈ 74.9 µM)
Activity [4]: 6.7%
MIC50 (Bacteroides fragilis [5]): 16 mg/L (≈ 37.4 µM)
MIC90 (Bacteroides fragilis [5]): 32 mg/L (≈ 74.9 µM)
Activity (Bacteroides fragilis [6]): 3%
MIC50 (Bacteroides ovatus [7]): 16 mg/L (≈ 37.4 µM)
MIC90 (Bacteroides ovatus [7]): 64 mg/L (≈ 150 µM)
Activity (Bacteroides ovatus [8]): 14.3%
MIC50 [9]: 32 mg/L (≈ 74.9 µM)
MIC90 [9]: 64 mg/L (≈ 150 µM)
Activity [10]: 10.3%
MIC50 (Bacteroides uniformis [11]): 16 mg/L (≈ 37.4 µM)
MIC90 (Bacteroides uniformis [11]): 64 mg/L (≈ 150 µM)
Activity (Bacteroides uniformis [12]): 9.5%
MIC50 (Phocaeicola vulgatus [13]): 8 mg/L (≈ 18.7 µM)
MIC90 (Phocaeicola vulgatus [13]): 32 mg/L (≈ 74.9 µM)
Activity (Phocaeicola vulgatus [14]): 3.2%
MIC50 (Bacteroides eggerthii [15]): 16 mg/L (≈ 37.4 µM)
MIC90 (Bacteroides eggerthii [15]): 32 mg/L (≈ 74.9 µM)
Activity (Bacteroides eggerthii [16]): 0%
MIC50 (Parabacteroides merdae [17]): 16 mg/L (≈ 37.4 µM)
MIC90 (Parabacteroides merdae [17]): 32 mg/L (≈ 74.9 µM)
Activity (Parabacteroides merdae [18]): 0%
MIC50 (Bacteroides nordii [19]): 16 mg/L (≈ 37.4 µM)
MIC90 (Bacteroides nordii [19]): 32 mg/L (≈ 74.9 µM)
Activity (Bacteroides nordii [20]): 0%
MIC (Clostridioides difficile): > 8 mg/L
MIC (Clostridium perfringens): 1 mg/L (≈ 2.34 µM)
MIC50 (Clostridium perfringens): 1 mg/L (≈ 2.34 µM)
MIC90 (Clostridium perfringens): 4 mg/L (≈ 9.36 µM)
MIC50 ([Clostridium] innocuum [21]): 64 mg/L (≈ 150 µM)
MIC90 ([Clostridium] innocuum [21]): 128 mg/L (≈ 299 µM)
Activity ([Clostridium] innocuum [22]): 55.6%
MIC50 [23]: 64 mg/L (≈ 150 µM)
MIC90 [23]: > 128 mg/L
MIC50 (Clostridium subterminale): 64 mg/L (≈ 150 µM)
MIC90 (Clostridium subterminale): > 128 mg/L
MIC50 (Clostridium tertium): 64 mg/L (≈ 150 µM)
MIC90 (Clostridium tertium): > 128 mg/L
MIC (Finegoldia magna [24]): 1 mg/L (≈ 2.34 µM)
MIC50 (Finegoldia magna [24]): 1 mg/L (≈ 2.34 µM)
MIC90 (Finegoldia magna [24]): 1 mg/L (≈ 2.34 µM)
Activity (Finegoldia magna [25]): 0%
MIC [26]: 1 mg/L (≈ 2.34 µM)
MIC50 [26]: 1 mg/L (≈ 2.34 µM)
MIC90 [26]: 4 mg/L (≈ 9.36 µM)
Activity [27]: 0%
MIC (Parvimonas micra): 1 mg/L (≈ 2.34 µM)
MIC50 (Parvimonas micra): 1 mg/L (≈ 2.34 µM)
MIC90 (Parvimonas micra): 4 mg/L (≈ 9.36 µM)
MIC (Anaerococcus prevotii): 1 mg/L (≈ 2.34 µM)
MIC50 (Anaerococcus prevotii): 1 mg/L (≈ 2.34 µM)
MIC90 (Anaerococcus prevotii): 4 mg/L (≈ 9.36 µM)
MIC (Peptostreptococcus sp.): 1 mg/L (≈ 2.34 µM)
MIC50 (Peptostreptococcus sp.): 1 mg/L (≈ 2.34 µM)
MIC90 (Peptostreptococcus sp.): 4 mg/L (≈ 9.36 µM)
MIC (Cutibacterium acnes [28]): 1 mg/L (≈ 2.34 µM)
MIC50 (Cutibacterium acnes [28]): 1 mg/L (≈ 2.34 µM)
MIC90 (Cutibacterium acnes [28]): 1 mg/L (≈ 2.34 µM)
Activity (Cutibacterium acnes [29]): 0%
MIC (Propionibacterium [30]): 1 mg/L (≈ 2.34 µM)
MIC50 (Propionibacterium [30]): 1 mg/L (≈ 2.34 µM)
MIC90 (Propionibacterium [30]): 1 mg/L (≈ 2.34 µM)
Activity (Propionibacterium [31]): 0%
